Active and inactive are the calls of the source. No cut-off for these calls is given here.

For orientation: ED50 means the midpoint of the dose-response relation.

Experiment [1] deals with Mus musculus. Briefly: Anticonvulsant activity in ip dosed NMRI mouse assessed as protection against maximal electroshock-induced seizure after 30 mins. Type of experiment: functional. Conditions: 0.5 h. The method, boiled down: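 Adult male NMRI mice dosed ip (UCB Pharma). MES test run per the Klitgaard procedure. […] Single-dose runs report the percentage of animals protected.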

The subject of experiment [2] is Mus musculus. Description: Anticonvulsant activity in ip dosed NMRI mouse assessed as protection against 6 Hz psychomotor seizure after 30 mins. Type of experiment: functional. The following applies: 0.5 h, read-out: MED. The method, boiled down: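 Adult male NMRI mice dosed ip (UCB Pharma). 6 Hz psychomotor seizure model at 44 mA, per Kaminski and co-workers.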

The test system of experiment [3] is Mus musculus. Description: Antinociceptive activity in NMRI mouse assessed as inhibition of formalin-induced neuropathic pain at 68 mg/kg, ip after 30 mins. Type of experiment: functional. Also on record: scale not given: the % may be the effect or the level left. The following applies: route intraperitoneal. The method, boiled down:
(§1)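 NMRI mice dosed ip at UCB Pharma, then tested in the formalin model of neuropathic pain. ED50 in mg/kg read 30 min after administration. Single-dose runs report the percentage protected.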

The subject of experiment [4] is Mus musculus. Briefly: Antinociceptive activity in NMRI mouse assessed as inhibition of formalin-induced neuropathic pain at 25 mg/kg, ip after 30 mins. The experiment is classed as functional, organism-based. Further details: dose 25 mg/kg. The method, boiled down: as §1
The subject of experiment [5] is Mus musculus. Description: Antinociceptive activity in NMRI mouse assessed as inhibition of formalin-induced neuropathic pain at 79 mg/kg, ip after 30 mins. The following applies: route intraperitoneal. Type of experiment: functional. Further details: scale not given: the % may be the effect or the level left. Summed up:
as §1

For `CCCC(N)C(=O)NCc1ccccc1` (racemic), the ED50 in the experiment on Mus musculus [1] came out at 39 mg/kg. For the same molecule, in the experiment with Mus musculus [2], the minimal effective dose is 120 mg/kg. Besides, the Activity in the experiment on Mus musculus [3] stood at 17%.

Consider `N[C@@H](C(=O)NCc1ccccc1)C1CCCCC1`, for which, in the experiment with Mus musculus [1], the 50% effective dose (ED50) was 28 mg/kg. The minimal effective dose in the experiment on Mus musculus [2] was found to be 140 mg/kg. For the same molecule, in the experiment on Mus musculus [4], the outcome was inactive. Moreover, in the experiment with Mus musculus [5], the Activity is 95%.
